Test results reported in ChEMBL document CHEMBL1649269, “In vitro activities of three new dihydrofolate reductase inhibitors against clinical isolates of gram-positive bacteria” (2009).

Experiments:
[1] = system: Streptococcus sp. 'group B'; assay: Antimicrobial activity against Group B Streptococcus assessed as susceptible isolates by agar dilution method; format: functional
Summary of the method: (§1)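 Clinical isolates of beta-hemolytic streptococci, S. mitis and S. pneumoniae were tested by CLSI methodology, with Mueller-Hinton medium supplemented with 5% lysed horse blood. S. aureus ATCC 29213 and S. pneumoniae ATCC 49619 served as control strains. The percentage of susceptible isolates was derived from CLSI breakpoints.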

[2] = system: Streptococcus sp. 'group B'; assay: Antimicrobial activity against Group B Streptococcus by agar dilution method; format: functional; summary of the method: as §1
Staphylococcus [3] = assay: Antimicrobial activity against Coagulase-negative Staphylococcus by agar dilution method; format: functional
Summary of the method: (§2)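 CLSI agar dilution MIC testing of clinical isolates of staphylococci and Listeria. S. aureus ATCC 29213 and S. pneumoniae ATCC 49619 served as control strains. The percentage of susceptible isolates was calculated from CLSI breakpoints.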

Staphylococcus aureus [4] = assay: Antimicrobial activity against vancomycin-resistant Staphylococcus aureus by agar dilution method; format: functional
Summary of the method: (§3)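 Clinical S. aureus isolates classed as hVISA or VISA by population analysis profiling. MICs by CLSI agar dilution, with S. aureus ATCC 29213 as control strain.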

Streptococcus pneumoniae [5] = assay: Antimicrobial activity against Streptococcus pneumoniae assessed as susceptible isolates by agar dilution method; format: functional; summary of the method: as §1
Staphylococcus aureus [6] = assay: Antimicrobial activity against methicillin-sensitive Staphylococcus aureus by agar dilution method; format: functional
Summary of the method: (§4)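 MICs against clinical MRSA or MSSA isolates by CLSI agar dilution, with S. aureus ATCC 29213 as control strain. Percentage of susceptible isolates was calculated from the MICs using CLSI breakpoints.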

Listeria monocytogenes = assay: Antimicrobial activity against Listeria monocytogenes by agar dilution method; format: functional; summary of the method: as §2
Staphylococcus aureus [7] = assay: Antimicrobial activity against vancomycin-resistant Staphylococcus aureus assessed as susceptible isolates by agar dilution method; format: functional
[8] = system: Streptococcus sp. 'group A'; assay: Antimicrobial activity against Group A Streptococcus assessed as susceptible isolates by agar dilution method; format: functional; summary of the method: as §1
Staphylococcus [9] = assay: Antimicrobial activity against Coagulase-negative Staphylococcus assessed as susceptible isolates by agar dilution method; format: functional; summary of the method: as §2
Corynebacterium sp. = assay: Antimicrobial activity against Corynebacterium spp. by agar dilution method; format: functional
[10] = Antimicrobial activity against Group G Streptococcus by agar dilution method; format: functional; conditions: Streptococcus sp. 'group G'; summary of the method: as §1
[11] = Antimicrobial activity against Group C Streptococcus by agar dilution method; format: functional; conditions: Streptococcus sp. 'group C'; summary of the method: as §1
Staphylococcus aureus [12] = assay: Antimicrobial activity against Heterovancomycin-resistant Staphylococcus aureus by agar dilution method; format: functional; summary of the method: as §3
Streptococcus mitis = assay: Antimicrobial activity against Streptococcus mitis by broth dilution method
[13] = Antimicrobial activity against Group C Streptococcus assessed as susceptible isolates by agar dilution method; format: functional, Streptococcus sp. 'group C'; summary of the method: as §1
Staphylococcus aureus [14] = assay: Antimicrobial activity against Heterovancomycin-resistant Staphylococcus aureus assessed as susceptible isolates by agar dilution method; format: functional
[15] = Antimicrobial activity against Group G Streptococcus assessed as susceptible isolates by agar dilution method; format: functional, Streptococcus sp. 'group G'; summary of the method: as §1
Staphylococcus aureus [16] = assay: Antimicrobial activity against methicillin-sensitive Staphylococcus aureus assessed as susceptible isolates by agar dilution method; format: functional; summary of the method: as §4
[17] = system: Streptococcus sp. 'group A'; assay: Antimicrobial activity against Group A Streptococcus by agar dilution method; format: functional; summary of the method: as §1
Staphylococcus aureus [18] = assay: Antimicrobial activity against methicillin-resistant Staphylococcus aureus by agar dilution method; format: functional; summary of the method: as §4
Streptococcus pneumoniae [19] = assay: Antimicrobial activity against Streptococcus pneumoniae by agar dilution method; format: functional; summary of the method: as §1
Staphylococcus aureus [20] = assay: Antimicrobial activity against methicillin-resistant Staphylococcus aureus assessed as susceptible isolates by agar dilution method; format: functional; summary of the method: as §4

CN(C)c1ccc(O)c2c1C[C@H]1C[C@H]3[C@H](N(C)C)C(O)=C(C(N)=O)C(=O)[C@@]3(O)C(O)=C1C2=O [MINOCYCLINE]
93%: Activity (Streptococcus pneumoniae [5])
96%: Activity (Staphylococcus aureus [7]) | Activity (Staphylococcus [9])
0.25 µg/mL: MIC (Staphylococcus aureus [6]) | MIC50 (Staphylococcus aureus [6]) | MIC90 (Staphylococcus aureus [6]) | MIC (Listeria monocytogenes) | MIC50 (Listeria monocytogenes) | MIC50 [10] | MIC50 [11] | MIC50 (Staphylococcus aureus [12]) | MIC (Streptococcus mitis) | MIC50 (Streptococcus mitis) | MIC90 [17] | MIC (Staphylococcus aureus [18]) | MIC50 (Staphylococcus aureus [18]) | MIC90 (Staphylococcus aureus [18]) | MIC50 (Streptococcus pneumoniae [19]) | MIC90 (Streptococcus pneumoniae [19])
32 µg/mL: MIC90 [2]
100%: Activity [8] | Activity (Staphylococcus aureus [16])
84%: Activity [13]
0.5 µg/mL: MIC50 (Staphylococcus [3]) | MIC90 (Staphylococcus aureus [12])
2 µg/mL: MIC90 (Staphylococcus [3]) | MIC50 (Corynebacterium sp.)
0.12 µg/mL: MIC [17] | MIC50 [17]
75%: Activity [15]
29%: Activity [1]
16 µg/mL: MIC50 [2] | MIC90 (Listeria monocytogenes) | MIC90 (Corynebacterium sp.) | MIC90 [10]
1 µg/mL: MIC50 (Staphylococcus aureus [4])
4 µg/mL: MIC90 (Staphylococcus aureus [4]) | MIC90 [11]
92%: Activity (Staphylococcus aureus [14])

CCCCCCCCCC(=O)N[C@@H](Cc1c[nH]c2ccccc12)C(=O)N[C@H](CC(N)=O)C(=O)N[C@@H](CC(=O)O)C(=O)N[C@@H]1C(=O)NCC(=O)N[C@@H](CCCN)C(=O)N[C@@H](CC(=O)O)C(=O)N[C@H](C)C(=O)N[C@@H](CC(=O)O)C(=O)NCC(=O)N[C@H](CO)C(=O)N[C@@H]([C@H](C)CC(=O)O)C(=O)N[C@@H](CC(=O)c2ccccc2N)C(=O)O[C@@H]1C
71%: Activity (Staphylococcus aureus [7])
96%: Activity (Staphylococcus aureus [14])
0.5 µg/mL: MIC90 (Staphylococcus [3]) | MIC50 (Staphylococcus aureus [12]) | MIC90 (Staphylococcus aureus [12])
0.006 µg/mL: MIC (Streptococcus mitis)
0.03 µg/mL: MIC90 [10] | MIC50 [11] | MIC90 [17]
0.06 µg/mL: MIC90 [2] | MIC50 (Corynebacterium sp.) | MIC50 (Streptococcus pneumoniae [19])
0.25 µg/mL: MIC50 (Staphylococcus [3]) | MIC50 (Staphylococcus aureus [6]) | MIC90 (Staphylococcus aureus [6]) | MIC50 (Streptococcus mitis) | MIC90 (Staphylococcus aureus [18])
0.12 µg/mL: MIC90 (Corynebacterium sp.) | MIC90 [11] | MIC (Staphylococcus aureus [18]) | MIC50 (Staphylococcus aureus [18]) | MIC90 (Streptococcus pneumoniae [19])
2 µg/mL: MIC90 (Staphylococcus aureus [4]) | MIC90 (Listeria monocytogenes)
1 µg/mL: MIC50 (Staphylococcus aureus [4]) | MIC50 (Listeria monocytogenes)
0.015 µg/mL: MIC [2] | MIC50 [2] | MIC [10] | MIC50 [10] | MIC [17] | MIC50 [17]
100%: Activity [1] | Activity [8] | Activity (Staphylococcus [9]) | Activity [13] | Activity [15] | Activity (Staphylococcus aureus [16])

COc1cc(Cc2cnc(N)nc2N)cc(OC)c1OC [TRIMETHOPRIM]
71%: Activity (Staphylococcus aureus [7])
0.25 µg/mL: MIC50 (Staphylococcus aureus [18])
0.5 µg/mL: MIC50 [11] | MIC50 [17]
2 µg/mL: MIC90 (Staphylococcus aureus [6])
92%: Activity (Staphylococcus aureus [16])
16 µg/mL: MIC50 (Staphylococcus [3]) | MIC50 (Corynebacterium sp.) | MIC90 (Corynebacterium sp.) | MIC90 (Staphylococcus aureus [12])
80%: Activity (Staphylococcus aureus [14]) | Activity (Staphylococcus aureus [20])
< 0.008 µg/mL: MIC (Streptococcus mitis)
1 µg/mL: MIC50 [2] | MIC90 [2] | MIC50 (Staphylococcus aureus [4]) | MIC50 (Staphylococcus aureus [6]) | MIC50 [10] | MIC90 [10] | MIC90 [11] | MIC50 (Staphylococcus aureus [12]) | MIC90 [17] | MIC50 (Streptococcus pneumoniae [19])
48%: Activity (Staphylococcus [9])
0.06 µg/mL: MIC50 (Listeria monocytogenes) | MIC90 (Listeria monocytogenes)
4 µg/mL: MIC50 (Streptococcus mitis) | MIC90 (Streptococcus pneumoniae [19])
32 µg/mL: MIC90 (Staphylococcus [3]) | MIC90 (Staphylococcus aureus [4]) | MIC90 (Staphylococcus aureus [18])

CC(=O)NC[C@H]1CN(c2ccc(N3CCOCC3)c(F)c2)C(=O)O1 [LINEZOLID]
0.12 µg/mL: MIC90 (Corynebacterium sp.)
100%: Activity [1] | Activity (Streptococcus pneumoniae [5]) | Activity [8] | Activity (Staphylococcus [9]) | Activity [13] | Activity [15] | Activity (Staphylococcus aureus [16])
2 µg/mL: MIC90 [2] | MIC90 (Staphylococcus [3]) | MIC90 (Staphylococcus aureus [4]) | MIC50 (Staphylococcus aureus [6]) | MIC90 (Staphylococcus aureus [6]) | MIC (Listeria monocytogenes) | MIC50 (Listeria monocytogenes) | MIC90 (Listeria monocytogenes) | MIC50 [10] | MIC90 [10] | MIC90 [11] | MIC90 (Staphylococcus aureus [12]) | MIC50 (Staphylococcus aureus [18]) | MIC90 (Staphylococcus aureus [18]) | MIC90 (Streptococcus pneumoniae [19])
0.06 µg/mL: MIC50 (Corynebacterium sp.)
1 µg/mL: MIC [2] | MIC50 [2] | MIC50 (Staphylococcus [3]) | MIC50 (Staphylococcus aureus [4]) | MIC [11] | MIC50 [11] | MIC (Staphylococcus aureus [12]) | MIC50 (Staphylococcus aureus [12]) | MIC50 (Streptococcus mitis) | MIC50 [17] | MIC90 [17] | MIC50 (Streptococcus pneumoniae [19])
